Active and inactive are the calls of the source. The rule behind the calls is not given here.
What was measured:
MDA-MB-231 [1] = test: Antiinvasive activity in human MDA-MB-231 cells at 10 uM after 24 hrs by matrigel assay; assay type: functional; settings: MDA-MB-231, 24 h
How it was run: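 Cells serum-starved 24 h, trypsinized and resuspended in medium with DMSO or compound; 2.5×10^4 cells/well seeded on Matrigel-coated inserts. Bottom well held 10% FBS medium with DMSO or 10 μM compound. After 24 h, non-invaded cells were scrubbed off and invaded cells fixed (4% formaldehyde, 10 min, RT), stained with 0.04% crystal violet and counted at 100× in five random fields. Result is % invasion relative to DMSO.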

MDA-MB-231 [2] = test: Cytotoxicity against human MDA-MB-231 cells assessed as survival at 1 uM after 5 days; assay type: functional; settings: MDA-MB-231, 120 h, read-out: Survival
MDA-MB-231 [3] = test: Antimigratory activity in human MDA-MB-231 cells after 24 hrs using transwell system by light microscopy; assay type: functional, cell-based; settings: MDA-MB-231, 24 h
How it was run: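 Transwell chambers: 2.5×10^4 cells in serum-free, phenol red-free medium in the upper chamber, with DMEM + 5% FBS below as chemoattractant. Compounds at 10^-8, 10^-7, 10^-6 and 10^-5 M, with 0.1% DMSO vehicle, for 24 h. Membranes were scrubbed, formalin-fixed, methanol-permeabilized and stained with 0.1% crystal violet. Migrated cells were counted by light microscopy per 100× field as % of vehicle. IC50 is the concentration giving 50% migration inhibition.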

HeLa (Homo sapiens) = test: Induction of disorganization of actin filaments in human HeLa cells assessed as decrease in F-actin staining intensity near cell membrane at 10^-6 M by phalloidin staining

| SMILES | inhibition at 10 µM (MDA-MB-231 [1]) | viability at 1 µM (MDA-MB-231 [2]) | IC50 (MDA-MB-231 [3]) | Activity (HeLa (Homo sapiens)) |
| --- | --- | --- | --- | --- |
| Cc1ccc(-c2cs/c(=N\C(=O)c3ccccc3)n2C)c(C)c1 | > 50% | 101% | 0.218 µM | – |
| Cc1ccc(-c2cn(C)/c(=N/C(=O)c3ccccc3)s2)cc1 | – | 113% | > 25 µM | – |
| COc1cc(-c2cs/c(=N\C(=O)c3ccccc3)n2C)cc(OC)c1OC | – | 88.4% | 1.07 µM | – |
| C=CCn1c(-c2ccc(C)cc2C)cs/c1=N\C(=O)c1ccccc1 | – | 115% | 0.456 µM | – |
| Cc1ccc(-c2csc(NS(=O)(=O)c3ccccc3)n2)c(C)c1 | – | 137% | 11 µM | – |
| Cc1s/c(=N\C(=O)c2ccccc2)n(C)c1-c1ccccc1 | – | 68.4% | 0.197 µM | – |
| COc1cccc(C(=O)/N=c2\scc(-c3cc(OC)c(OC)c(OC)c3)n2C)c1 | – | 104% | > 50 µM | – |
| COc1cc(C(=O)N(C)c2nc(-c3cc(OC)c(OC)c(OC)c3)cs2)cc(OC)c1OC | – | 115% | 0.47 µM | – |
| Cc1sc(N(C)C(=O)c2ccccc2)nc1-c1ccc(F)cc1 | – | 108% | 1.62 µM | – |
| CN(C(=O)c1ccccc1)c1nc(-c2cccc(Br)c2)cs1 | – | 104% | 0.437 µM | – |
| COc1ccc(C(=O)N(C)c2nc(-c3cc(OC)c(OC)c(OC)c3)cs2)cc1OC | – | 102% | > 25 µM | – |
| COc1ccc(C(=O)N(C)c2nc(-c3cc(OC)c(OC)c(OC)c3)cs2)cc1 | – | 100% | 0.312 µM | – |
| CCn1c(-c2ccc(C)cc2C)cs/c1=N\C(=O)c1ccccc1 | > 50% | 142% | 1.95 µM | – |
| COc1cc(C(=O)Nc2nc(-c3cc(OC)c(OC)c(OC)c3)cs2)cc(OC)c1OC | – | 77.6% | 1.03 µM | – |
| COc1cc(-c2csc(NC(=O)c3ccc(Cl)cc3)n2)cc(OC)c1OC | – | 85.6% | > 25 µM | – |
| COc1cc(-c2csc(N(C)C(=O)c3cccc(OC)c3OC)n2)cc(OC)c1OC | – | 118% | 0.108 µM | – |
| C#CCn1c(-c2ccccc2)cs/c1=N\C(=O)c1ccccc1 | – | 63% | 2.78 µM | – |
| COc1cc(-c2cs/c(=N\C(=O)c3ccc(Cl)cc3)n2C)cc(OC)c1OC | – | 77.6% | 0.758 µM | – |
| CCN(C(=O)c1ccccc1)c1nc(-c2ccccc2)cs1 | – | 129% | 0.533 µM | – |
| COc1cccc(C(=O)N(C)c2nc(-c3cc(OC)c(OC)c(OC)c3)cs2)c1 | – | 88.9% | 0.646 µM | – |
| Cn1c(-c2cc(C(F)(F)F)cc(C(F)(F)F)c2)cs/c1=N\C(=O)c1ccccc1 | – | 79.8% | 0.0961 µM | – |

| SMILES | inhibition at 10 µM (MDA-MB-231 [1]) | viability at 1 µM (MDA-MB-231 [2]) | IC50 (MDA-MB-231 [3]) | Activity (HeLa (Homo sapiens)) |
| --- | --- | --- | --- | --- |
| Cn1c(C2CC2)cs/c1=N\C(=O)c1ccccc1 | – | 90.7% | 0.104 µM | – |
| COc1cccc(C(=O)Nc2nc(-c3cc(OC)c(OC)c(OC)c3)cs2)c1 | – | 92.6% | 14 µM | – |
| O=C(Nc1nc(-c2ccc(Br)cc2)cs1)c1ccccc1 | – | 82.2% | 9.5 µM | – |
| CCCCn1c(-c2ccc(C)cc2C)cs/c1=N\C(=O)c1ccccc1 | – | 70.4% | 0.196 µM | – |
| COc1ccc(C(=O)Nc2nc(-c3cc(OC)c(OC)c(OC)c3)cs2)c(OC)c1 | – | 93.8% | > 50 µM | – |
| Cc1ccc(-c2cs/c(=N\S(=O)(=O)c3ccccc3)n2C)c(C)c1 | – | 92.4% | 1.46 µM | – |
| CCCn1c(-c2ccccc2)cs/c1=N\C(=O)c1ccccc1 | – | 100% | 0.657 µM | – |
| Cc1sc(NC(=O)c2ccccc2)nc1-c1ccc(F)cc1 | – | 53.7% | 9.1 µM | – |
| Cn1c(-c2ccccc2Cl)cs/c1=N\C(=O)c1ccccc1 | – | 72.2% | 0.268 µM | – |
| O=C(Nc1nc(-c2cccc(Cl)c2)cs1)c1ccccc1 | – | 71.4% | 0.123 µM | – |
| Cc1ccc(-c2cnc(N(C)C(=O)c3ccccc3)s2)cc1 | – | 59.3% | 1.09 µM | – |
| Cc1cs/c(=N\C(=O)c2ccccc2)n1C | – | 103% | 15 µM | – |
| COc1cc(-c2csc(NC(=O)c3cccc(OC)c3OC)n2)cc(OC)c1OC | – | 90.1% | 15 µM | – |
| COc1ccc(C(=O)N(C)c2nc(-c3cc(OC)c(OC)c(OC)c3)cs2)c(OC)c1 | – | 119% | 5.04 µM | – |
| Cc1s/c(=N\C(=O)c2ccccc2)n(C)c1-c1ccc(F)cc1 | – | 83.8% | 0.847 µM | – |
| Cc1sc(NC(=O)c2ccccc2)nc1-c1ccccc1 | – | 99% | > 25 µM | – |
| C=CCn1c(-c2ccccc2)cs/c1=N\C(=O)c1ccccc1 | – | 64.8% | 1.2 µM | – |
| Cn1c(-c2cccc(Cl)c2)cs/c1=N\C(=O)c1ccccc1 | – | 35.2% | 0.367 µM | – |
| Cc1csc(NC(=O)c2ccccc2)n1 | – | 103% | 12 µM | – |
| C#CCn1c(-c2ccc(C)cc2C)cs/c1=N\C(=O)c1ccccc1 | – | 70.2% | 3.89 µM | – |
| CN(C(=O)c1ccccc1)c1nc(-c2ccc(Br)cc2)cs1 | – | 65.4% | 0.317 µM | – |

| SMILES | inhibition at 10 µM (MDA-MB-231 [1]) | viability at 1 µM (MDA-MB-231 [2]) | IC50 (MDA-MB-231 [3]) | Activity (HeLa (Homo sapiens)) |
| --- | --- | --- | --- | --- |
| COc1ccccc1C(=O)Nc1nc(-c2cc(OC)c(OC)c(OC)c2)cs1 | – | 104% | 8.5 µM | – |
| COc1ccccc1C(=O)N(C)c1nc(-c2cc(OC)c(OC)c(OC)c2)cs1 | – | 109% | > 25 µM | – |
| Cc1ccc(-c2cnc(NC(=O)c3ccccc3)s2)cc1 | – | 55.6% | 0.308 µM | – |
| O=C(Nc1nc(-c2ccccc2Cl)cs1)c1ccccc1 | – | 102% | 15 µM | – |
| COc1cc(-c2csc(NC(=O)c3ccccc3)n2)cc(OC)c1OC | – | 95% | > 50 µM | – |
| O=C(Nc1nc(-c2cc(C(F)(F)F)cc(C(F)(F)F)c2)cs1)c1ccccc1 | – | 85.8% | 0.336 µM | – |
| C#CCN(C(=O)c1ccccc1)c1nc(-c2ccc(C)cc2C)cs1 | – | 106% | 0.321 µM | – |
| Cc1ccc(-c2csc(N(C)S(=O)(=O)c3ccccc3)n2)c(C)c1 | – | 117% | > 25 µM | – |
| CCn1c(-c2ccccc2)cs/c1=N\C(=O)c1ccccc1 | – | 68.5% | 0.0515 µM | – |
| O=C(Nc1nc(-c2cccc(Br)c2)cs1)c1ccccc1 | – | 78% | 10 µM | – |
| Cn1c(-c2cccc(Br)c2)cs/c1=N\C(=O)c1ccccc1 | – | 94.4% | 0.302 µM | – |
| COc1ccc(C(=O)Nc2nc(-c3cc(OC)c(OC)c(OC)c3)cs2)cc1OC | – | 87.3% | > 25 µM | – |
| COc1ccc(C(=O)Nc2nc(-c3cc(OC)c(OC)c(OC)c3)cs2)cc1 | – | 93.8% | > 25 µM | – |
| COc1cc(C(=O)/N=c2\scc(-c3cc(OC)c(OC)c(OC)c3)n2C)cc(OC)c1OC | – | 81.5% | 1.96 µM | – |
| CCCN(C(=O)c1ccccc1)c1nc(-c2ccccc2)cs1 | > 50% | 116% | 0.077 µM | Active |
| Cn1c(-c2ccc(Br)cc2)cs/c1=N\C(=O)c1ccccc1 | – | 59.3% | 0.125 µM | – |
| COc1cc(-c2csc(N(C)C(=O)c3ccccc3)n2)cc(OC)c1OC | – | 96.4% | 10 µM | – |
| CCCn1c(-c2ccc(C)cc2C)cs/c1=N\C(=O)c1ccccc1 | – | 85% | 0.292 µM | – |
| CN(C(=O)c1ccccc1)c1nc(-c2ccccc2Cl)cs1 | – | 88.9% | 0.0416 µM | – |
| COc1ccc(C(=O)/N=c2\scc(-c3cc(OC)c(OC)c(OC)c3)n2C)cc1 | – | 106% | 8.04 µM | – |

From ChEMBL document CHEMBL3352186, “Modification and biological evaluation of thiazole derivatives as novel inhibitors of metastatic cancer cell migration and invasion” (J Med Chem, 2014)
